The source of these data is ChEMBL document CHEMBL3808344, “Design and synthesis of novel benzoxazole analogs as Aurora B kinase inhibitors” (Bioorg Med Chem Lett, 2016).

Active and inactive are the calls of the source. No cut-off for these calls is given here.

T1 sequence (Q96GD4 whole entry): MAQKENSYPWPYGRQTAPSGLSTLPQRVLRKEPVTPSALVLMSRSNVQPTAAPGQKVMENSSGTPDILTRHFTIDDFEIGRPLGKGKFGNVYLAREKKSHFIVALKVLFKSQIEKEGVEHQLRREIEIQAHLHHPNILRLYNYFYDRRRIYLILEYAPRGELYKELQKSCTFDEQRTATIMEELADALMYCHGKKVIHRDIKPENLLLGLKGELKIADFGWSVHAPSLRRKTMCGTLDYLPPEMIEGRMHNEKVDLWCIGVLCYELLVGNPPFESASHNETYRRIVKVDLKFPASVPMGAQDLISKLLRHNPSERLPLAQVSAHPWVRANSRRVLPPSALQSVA

Test system in the first data set: not listed separately
Kind of data set: Cytotoxicity against human PC3 cells assessed as reduction in cell growth after 48 hrs by SRB assay. The conditions noted are these: PC-3, 48 h. The class given is functional.
As for `O=C(Nc1ccc(CNc2nc3ccc(OCCN4CCOCC4)cc3o2)cc1)Nc1ccc(Cl)c(Cl)c1`, the GI50 (as a rule, the concentration at which growth is held to half of that of the control) came out at 4.8 µM.
Take `O=C(Nc1ccc(Cl)cc1)Nc1ccc(CNc2nc3ccc(OCCN4CCOCC4)cc3o2)cc1`: the GI50 turned out to be 6.2 µM.

Test system in the next data set: not listed separately
The experiment in a line: Cytotoxicity against human NUGC3 cells assessed as reduction in cell growth after 48 hrs by SRB assay. It counts as functional. The conditions noted are these: NUGC-3, 48 h. On the technique in general: Sulforhodamine B stains cellular protein and so reports cell mass.
Turning to `O=C(Nc1ccc(CNc2nc3ccc(OCCN4CCOCC4)cc3o2)cc1)Nc1ccc(Cl)c(Cl)c1`, the GI50 was determined as 8.4 µM.
In the case of `O=C(Nc1ccc(Cl)cc1)Nc1ccc(CNc2nc3ccc(OCCN4CCOCC4)cc3o2)cc1`, the GI50 amounted to 5.5 µM.

Test system in a further data set: not listed separately
The experiment in a line: Cytotoxicity against human HCT15 cells assessed as reduction in cell growth after 48 hrs by SRB assay. The conditions noted are these: HCT-15, 48 h. The class given is functional.
For `O=C(Nc1ccc(CNc2nc3ccc(OCCN4CCOCC4)cc3o2)cc1)Nc1ccc(Cl)c(Cl)c1`, the GI50 amounted to 3 µM.
For `O=C(Nc1ccc(Cl)cc1)Nc1ccc(CNc2nc3ccc(OCCN4CCOCC4)cc3o2)cc1`, the GI50 was determined as 4.8 µM.

The test system of the next data set is NCI-H23. The experiment in a line: Cytotoxicity against human NCI-H23 cells assessed as reduction in cell growth after 48 hrs by SRB assay. It counts as functional. The settings on record: NCI-H23, 48 h.
On to `O=C(Nc1ccc(CNc2nc3ccc(OCCN4CCOCC4)cc3o2)cc1)Nc1ccc(Cl)c(Cl)c1`, for which the GI50 worked out at 3.4 µM.
The same measure, in the same setting: the figure for `O=C(Nc1ccc(Cl)cc1)Nc1ccc(CNc2nc3ccc(OCCN4CCOCC4)cc3o2)cc1` is 4 µM.

The subject of the next data set is PC-3. The experiment in a line: Antitumor activity against human PC3 cells xenografted in nu/nu BALB/c mouse assessed as tumor growth inhibition at 50 mg/kg, po administered qd for 16 days relative to control. It counts as functional, organism-based.
Settings: not given
Put shortly:
(§1)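 PC-3 prostate tumours grown as xenografts in nude mice. Dosed orally at 50 mg/kg once daily for 16 days; vehicle was 10% dimethylacetamide plus 10% Tween 80 in water. Tumour volume measured every two or three days, tumours weighed after harvest on day 16, and body weight followed throughout. Treated groups compared with vehicle by Student's t-test.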
(In general: A xenograft is tissue or cells of one species grown in another, often human tumour cells in immunodeficient mice.)
As for `O=C(Nc1ccc(CNc2nc3ccc(OCCN4CCOCC4)cc3o2)cc1)Nc1ccc(Cl)c(Cl)c1`, the TGI entry is “Active”.

For the next data set, the system named is Mus musculus. The experiment in a line: Toxicity in nu/nu BALB/c mouse xenografted with human PC3 cells assessed as loss in body weight at 50 mg/kg, po administered qd for 16 days measured during compound dosing. The class given is organism-based, PC-3. The conditions noted are these: in vivo, 384 h. The essentials:
as §1
Consider `O=C(Nc1ccc(CNc2nc3ccc(OCCN4CCOCC4)cc3o2)cc1)Nc1ccc(Cl)c(Cl)c1`, for which the Activity result was “Non-toxic”.

A further data set concerns the target T1, Aurora kinase B (Homo sapiens, UniProt Q96GD4). The experiment in a line: Inhibition of Aurora B (unknown origin) using myelin protein as substrate assessed as ADP generation after 60 mins by ADP-glo assay.
Settings: not given
(In general: In ADP-Glo the light output rises with the ADP produced.)
`O=C(Nc1ccc(Cl)cc1)Nc1ccc(COc2ccc3nc(NCCN4CCOCC4)oc3c2)cc1`: the IC50 – broadly, the point on the concentration scale where inhibition reaches its midpoint – came to 50.4 µM.
Same read-out and setting: the figure for `O=C(Nc1ccc(CNc2nc3ccc(OCCN4CCOCC4)cc3o2)cc1)Nc1ccc(Cl)c(Cl)c1` is 0.6 µM.
For `O=C(Nc1ccc(CNc2nc3ccc(OCCN4CCOCC4)cc3o2)cc1)Nc1ccc(Cl)cc1Cl`, the IC50 was determined as 0.7 µM.
On to `O=C(Nc1ccc(Cl)cc1)Nc1ccc(CNc2nc3ccc(OCCN4CCOCC4)cc3o2)cc1`, for which the IC50 is 10.2 µM.
On the same count and under the same terms, the figure for `O=C(Nc1ccc(COc2ccc3nc(NCCN4CCOCC4)oc3c2)cc1)Nc1ccc(Cl)c(Cl)c1` is 49.4 µM.

In the next data set the target is T1, Aurora kinase B. Kind of data set: Inhibition of Aurora B (unknown origin) using myelin protein as substrate assessed as ADP generation at 10 uM after 60 mins by ADP-glo assay relative to staurosporine.
Settings: not given
Put shortly:
(§2)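 Aurora A and Aurora B activity read by ADP-Glo, measuring ADP formed from ATP during the kinase reaction. Compounds tested at 10 μM. Inhibition expressed as percentage relative to the staurosporine positive control.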
`O=C(Nc1ccc(Cl)cc1)Nc1ccc(CNc2nc3cc(OCCN4CCOCC4)ccc3o2)cc1`: the inhibition – broadly, the drop in the measured response relative to a control, in per cent – was determined as 42%.
Same read-out and setting: the figure for `O=C(Nc1ccc(Cl)cc1)Nc1ccc(COc2ccc3nc(NCCN4CCOCC4)oc3c2)cc1` is 94%; for `O=C(Nc1ccc(Cl)cc1)Nc1ccc(COc2ccc3oc(NCCN4CCOCC4)nc3c2)cc1` it is 37%; for `O=C(Nc1ccc(CNc2nc3ccc(OCCN4CCOCC4)cc3o2)cc1)Nc1cccc(Cl)c1` it is 58%.
The same measure, in the same setting: the figure for `O=C(Nc1ccc(F)cc1)Nc1ccc(CNc2nc3ccc(OCCN4CCOCC4)cc3o2)cc1` is 34%; for `O=C(Nc1cccc(Cl)c1)Nc1cccc(CNc2nc3ccc(OCCN4CCOCC4)cc3o2)c1` it is “inactive”; for `O=C(Nc1ccc(COc2ccc3oc(NCCN4CCOCC4)nc3c2)cc1)Nc1ccc(Cl)c(Cl)c1` it is 74%.
For the molecule `COc1ccc(NC(=O)Nc2ccc(CNc3nc4ccc(OCCN5CCOCC5)cc4o3)cc2)cc1`, the inhibition turned out to be 76%.
For `O=C(Nc1ccccc1CNc1nc2ccc(OCCN3CCOCC3)cc2o1)c1ccccc1`, the inhibition entry was “inactive”.
Regarding `O=C(Nc1ccc(CNc2nc3ccc(OCCN4CCOCC4)cc3o2)cc1)c1ccccc1`, the inhibition was found to be 21%.
The same measure, in the same setting: the figure for `O=C(Nc1ccc(CNc2nc3ccc(OCCN4CCOCC4)cc3o2)cc1)Nc1ccc(Cl)c(Cl)c1` is 88%.
Same read-out and setting: the figure for `O=C(Nc1ccccc1)Nc1cccc(CNc2nc3ccc(OCCN4CCOCC4)cc3o2)c1` is 30%; for `Cc1ccc(NC(=O)Nc2ccc(CNc3nc4ccc(OCCN5CCOCC5)cc4o3)cc2)cc1` it is 65%; for `O=C(Nc1ccc(Br)cc1)Nc1ccc(COc2ccc3oc(NCCN4CCOCC4)nc3c2)cc1` it is 74%.
The same measure, in the same setting: the figure for `O=C(Nc1cccc(CNc2nc3ccc(OCCN4CCOCC4)cc3o2)c1)c1ccccc1` is 1%; for `O=C(Nc1ccc(Br)cc1)Nc1ccc(CNc2nc3ccc(OCCN4CCOCC4)cc3o2)cc1` it is 69%; for `O=C(Nc1ccc(CNc2nc3ccc(OCCN4CCOCC4)cc3o2)cc1)Nc1ccc(Cl)cc1Cl` it is 86%.
As to `O=C(Nc1ccccc1)Nc1cccc(COc2ccc3nc(NCCN4CCOCC4)oc3c2)c1`, the inhibition amounted to 80%.
On the same count and under the same terms, the figure for `O=C(Nc1ccc(Cl)cc1)Nc1cccc(CNc2nc3ccc(OCCN4CCOCC4)cc3o2)c1` is 45%; for `O=C(Nc1ccc(Br)cc1)Nc1ccc(COc2ccc3nc(NCCN4CCOCC4)oc3c2)cc1` it is 55%; for `O=C(Nc1ccc(Br)cc1)Nc1ccc(CNc2nc3cc(OCCN4CCOCC4)ccc3o2)cc1` it is 35%.
Turning to `O=C(Nc1ccccc1)Nc1ccc(CNc2nc3ccc(OCCN4CCOCC4)cc3o2)cc1`, the inhibition worked out at 40%.
On the same count and under the same terms, the figure for `O=C(Nc1ccc(Cl)cc1)Nc1ccc(CNc2nc3ccc(OCCN4CCOCC4)cc3o2)cc1` is 66%; for `O=C(Nc1ccc(COc2ccc3nc(NCCN4CCOCC4)oc3c2)cc1)Nc1ccc(Cl)c(Cl)c1` it is 70%.
Still for that read-out and setting: the figure for `O=C(Nc1ccc(CNc2nc3ccc(OCCN4CCOCC4)cc3o2)cc1)Nc1cccc(F)c1` is 63%.

Another data set addresses T2, Aurora kinase A (Homo sapiens) (UniProt O14965).
T2 sequence (whole entry): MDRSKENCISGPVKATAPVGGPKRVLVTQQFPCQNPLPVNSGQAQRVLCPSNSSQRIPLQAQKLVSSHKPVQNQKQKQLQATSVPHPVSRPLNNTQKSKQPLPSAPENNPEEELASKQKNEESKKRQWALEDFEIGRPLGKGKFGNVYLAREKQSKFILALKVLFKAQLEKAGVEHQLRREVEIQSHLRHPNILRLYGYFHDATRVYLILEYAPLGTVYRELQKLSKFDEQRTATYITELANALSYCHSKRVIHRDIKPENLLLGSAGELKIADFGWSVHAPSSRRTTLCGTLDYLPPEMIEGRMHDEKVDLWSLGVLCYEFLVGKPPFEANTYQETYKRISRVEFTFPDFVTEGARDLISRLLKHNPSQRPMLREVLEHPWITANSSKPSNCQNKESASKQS
The experiment in a line: Inhibition of Aurora A (unknown origin) using myelin protein as substrate assessed as ADP generation at 10 uM after 60 mins by ADP-glo assay relative to staurosporine.
Settings: not given
Put shortly:
as §2
In the case of `O=C(Nc1ccc(Cl)cc1)Nc1ccc(CNc2nc3cc(OCCN4CCOCC4)ccc3o2)cc1`, the inhibition was determined as 8%.
The same measure, in the same setting: the entry for `O=C(Nc1ccc(Cl)cc1)Nc1ccc(COc2ccc3nc(NCCN4CCOCC4)oc3c2)cc1` is “inactive”; for `O=C(Nc1ccc(Cl)cc1)Nc1ccc(COc2ccc3oc(NCCN4CCOCC4)nc3c2)cc1` it is 4%; for `O=C(Nc1ccc(CNc2nc3ccc(OCCN4CCOCC4)cc3o2)cc1)Nc1cccc(Cl)c1` it is 13%.
Still for that read-out and setting: the entry for `O=C(Nc1ccc(F)cc1)Nc1ccc(CNc2nc3ccc(OCCN4CCOCC4)cc3o2)cc1` is “inactive”; for `O=C(Nc1ccc(COc2ccc3oc(NCCN4CCOCC4)nc3c2)cc1)Nc1ccc(Cl)c(Cl)c1` it is 5%.
Turning to `COc1ccc(NC(=O)Nc2ccc(CNc3nc4ccc(OCCN5CCOCC5)cc4o3)cc2)cc1`, the inhibition came to 10%.
On the same count and under the same terms, the figure for `O=C(Nc1ccc(CNc2nc3ccc(OCCN4CCOCC4)cc3o2)cc1)Nc1ccc(Cl)c(Cl)c1` is 24%; for `Cc1ccc(NC(=O)Nc2ccc(CNc3nc4ccc(OCCN5CCOCC5)cc4o3)cc2)cc1` it is “inactive”.
Turning to `O=C(Nc1ccc(Br)cc1)Nc1ccc(COc2ccc3oc(NCCN4CCOCC4)nc3c2)cc1`, the inhibition was 3%.
Turning to `O=C(Nc1ccc(Br)cc1)Nc1ccc(CNc2nc3ccc(OCCN4CCOCC4)cc3o2)cc1`, the inhibition entry is “inactive”.
As for `O=C(Nc1ccc(CNc2nc3ccc(OCCN4CCOCC4)cc3o2)cc1)Nc1ccc(Cl)cc1Cl`, the inhibition was found to be 8%.
Take `O=C(Nc1ccccc1)Nc1cccc(COc2ccc3nc(NCCN4CCOCC4)oc3c2)c1`: the inhibition was determined as 1%.
On the same count and under the same terms, the figure for `O=C(Nc1ccc(Cl)cc1)Nc1cccc(CNc2nc3ccc(OCCN4CCOCC4)cc3o2)c1` is 8%; for `O=C(Nc1ccc(Br)cc1)Nc1ccc(COc2ccc3nc(NCCN4CCOCC4)oc3c2)cc1` it is “inactive”.
The same measure, in the same setting: the figure for `O=C(Nc1ccc(Br)cc1)Nc1ccc(CNc2nc3cc(OCCN4CCOCC4)ccc3o2)cc1` is -6%; for `O=C(Nc1ccccc1)Nc1ccc(CNc2nc3ccc(OCCN4CCOCC4)cc3o2)cc1` it is 15%.
Turning to `O=C(Nc1ccc(Cl)cc1)Nc1ccc(CNc2nc3ccc(OCCN4CCOCC4)cc3o2)cc1`, the inhibition was 5%.
Still for that read-out and setting: the figure for `O=C(Nc1ccc(COc2ccc3nc(NCCN4CCOCC4)oc3c2)cc1)Nc1ccc(Cl)c(Cl)c1` is 2%; for `O=C(Nc1ccc(CNc2nc3ccc(OCCN4CCOCC4)cc3o2)cc1)Nc1cccc(F)c1` it is 7%.

A further data set has as its system ACHN. The experiment in a line: Cytotoxicity against human ACHN cells assessed as reduction in cell growth after 48 hrs by SRB assay.
Settings: not given
It counts as functional.
As to `O=C(Nc1ccc(CNc2nc3ccc(OCCN4CCOCC4)cc3o2)cc1)Nc1ccc(Cl)c(Cl)c1`, the GI50 amounted to 2.6 µM.
The same measure, in the same setting: the figure for `O=C(Nc1ccc(Cl)cc1)Nc1ccc(CNc2nc3ccc(OCCN4CCOCC4)cc3o2)cc1` is 2.2 µM.

In a further data set the test system is MDA-MB-231. The experiment in a line: Cytotoxicity against human MDA-MB-231 cells assessed as reduction in cell growth after 48 hrs by SRB assay. It counts as functional. The conditions noted are these: MDA-MB-231, 48 h.
Turning to `O=C(Nc1ccc(CNc2nc3ccc(OCCN4CCOCC4)cc3o2)cc1)Nc1ccc(Cl)c(Cl)c1`, the GI50 amounted to 5 µM.
The same measure, in the same setting: the figure for `O=C(Nc1ccc(Cl)cc1)Nc1ccc(CNc2nc3ccc(OCCN4CCOCC4)cc3o2)cc1` is 7.6 µM.
